Data: ChEMBL document CHEMBL1799942, “Design, synthesis and antifungal activities of novel 1,2,4-triazole derivatives” (2011)
≈ marks a conversion by molar mass, not a printed value.

Experiments:
Format in all cases: functional
Trichophyton rubrum = experiment: Antifungal activity against Trichophyton rubrum after 7 days by micro-broth dilution method; conditions: 168 h
Outline: (§1)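 Broth microdilution following the NCCLS yeast reference method (M27-A2), run on clinical isolates of filamentous fungi. Compounds were dissolved in DMSO, serially diluted in growth medium, inoculated and incubated at 35 °C. Growth was read at 7 days. MIC80 is the first well with about 80% less growth than the drug-free well.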

Cryptococcus neoformans = experiment: Antifungal activity against Cryptococcus neoformans ATCC BLS108 after 72 hrs by micro-broth dilution method; conditions: ATCC BLS108, 72 h
Outline: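 NCCLS M27-A2 microdilution on the ATCC BLS108 quality-control strain, tested in every assay. Compounds were taken up in DMSO, serially diluted in growth medium, inoculated and incubated at 35 °C. Growth was scored at 72 h. MIC80 is the first well with about 80% lower growth than the drug-free control well.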

Candida tropicalis = experiment: Antifungal activity against Candida tropicalis by micro-broth dilution method
Outline: (§2)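 Micro-broth dilution per NCCLS M27-A2. The C. parapsilosis strain is the ATCC 0306392 quality-control standard tested in each assay; the C. tropicalis strain is a clinical isolate. Compounds were in DMSO, serially diluted in growth medium, inoculated and incubated at 35 °C. MIC80 is the first well with about 80% growth reduction relative to the drug-free well.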

Candida parapsilosis = experiment: Antifungal activity against Candida parapsilosis ATCC 0306392 by micro-broth dilution method; conditions: Lodderomyces parapsilosis; outline: as §2
Nannizzia gypsea = experiment: Antifungal activity against Microsporum gypseum after 7 days by micro-broth dilution method; conditions: 168 h; outline: as §1
[1] = Antifungal activity against Fonsecaea compacta by micro-broth dilution method; outline: as §1
Candida albicans = experiment: Antifungal activity against Candida albicans ATCC Y0109 after 24 hrs by micro-broth dilution method; conditions: ATCC Y0109, 24 h
Outline: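 Micro-broth dilution per NCCLS M27-A2 on the quality-control standard strain ATCC Y0109, included in each assay. Compounds were dissolved in DMSO, serially diluted in growth medium, inoculated and incubated at 35 °C, with growth read at 24 h. MIC80 is the first well showing roughly 80% growth reduction versus the drug-free well.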

Aspergillus fumigatus = experiment: Antifungal activity against Aspergillus fumigatus after 7 days by micro-broth dilution method; conditions: 168 h; outline: as §1

Compound `OC(Cn1cncn1)(Cn1cncn1)c1ccc(F)cc1F` [FLUCONAZOLE] has an MIC80 (Trichophyton rubrum) of 0.25 µg/mL (≈ 0.816 µM), an MIC80 (Cryptococcus neoformans) of 1 µg/mL (≈ 3.27 µM) and an MIC80 (Candida tropicalis) of 1 µg/mL (≈ 3.27 µM). It also gave an MIC80 (Candida parapsilosis) of 1 µg/mL (≈ 3.27 µM), an MIC80 (Nannizzia gypsea) of 0.25 µg/mL (≈ 0.816 µM) and an MIC80 [1] of 16 µg/mL (≈ 52.2 µM). For the same compound, the MIC80 (Candida albicans) was 4 µg/mL (≈ 13.1 µM) and the MIC80 (Aspergillus fumigatus) was 64 µg/mL (≈ 209 µM).
In the case of `CCC(C)n1ncn(-c2ccc(N3CCN(c4ccc(OCC5COC(Cn6cncn6)(c6ccc(Cl)cc6Cl)O5)cc4)CC3)cc2)c1=O` (configuration not stated) [ITRACONAZOLE], the MIC80 (Trichophyton rubrum) is reported as 0.0156 µg/mL (≈ 0.0221 µM), the MIC80 (Cryptococcus neoformans) is reported as 1 µg/mL (≈ 1.42 µM) and the MIC80 (Candida tropicalis) is reported as 0.25 µg/mL (≈ 0.354 µM). For the same compound, the MIC80 (Candida parapsilosis) was 0.25 µg/mL (≈ 0.354 µM), the MIC80 (Nannizzia gypsea) was 0.0156 µg/mL (≈ 0.0221 µM) and the MIC80 [1] was 0.25 µg/mL (≈ 0.354 µM). For the same compound, the MIC80 (Candida albicans) was 1 µg/mL (≈ 1.42 µM) and the MIC80 (Aspergillus fumigatus) was 1 µg/mL (≈ 1.42 µM).
For `CC(=O)N1CCN(c2ccc(OCC3COC(Cn4ccnc4)(c4ccc(Cl)cc4Cl)O3)cc2)CC1` (configuration not stated) [KETOCONAZOLE], the MIC80 (Trichophyton rubrum) was 0.0625 µg/mL (≈ 0.118 µM), the MIC80 (Cryptococcus neoformans) was 0.0625 µg/mL (≈ 0.118 µM) and the MIC80 (Candida tropicalis) was 0.0625 µg/mL (≈ 0.118 µM). It also gave an MIC80 (Candida parapsilosis) of 0.0625 µg/mL (≈ 0.118 µM), an MIC80 (Nannizzia gypsea) of 0.0039 µg/mL (≈ 0.00734 µM) and an MIC80 [1] of 0.0625 µg/mL (≈ 0.118 µM). The MIC80 (Candida albicans) was 0.0625 µg/mL (≈ 0.118 µM) and the MIC80 (Aspergillus fumigatus) was 1 µg/mL (≈ 1.88 µM).
`C[C@@H](c1ncncc1F)[C@](O)(Cn1cncn1)c1ccc(F)cc1F` [VORICONAZOLE] gave an MIC80 (Trichophyton rubrum) of 0.0039 µg/mL (≈ 0.0112 µM), an MIC80 (Cryptococcus neoformans) of 0.0156 µg/mL (≈ 0.0447 µM) and an MIC80 (Candida tropicalis) of 0.25 µg/mL (≈ 0.716 µM). It also gave an MIC80 (Candida parapsilosis) of 1 µg/mL (≈ 2.86 µM), an MIC80 (Nannizzia gypsea) of 0.0039 µg/mL (≈ 0.0112 µM) and an MIC80 [1] of 0.0156 µg/mL (≈ 0.0447 µM). For the same compound, the MIC80 (Candida albicans) was 0.0156 µg/mL (≈ 0.0447 µM) and the MIC80 (Aspergillus fumigatus) was > 64 µg/mL.
